The full list was thinned out, with hits kept by preference.
CHOP UPR activ = apoptotic UPR (CHOP) activation. CHO-CHOP luciferase reporter, luminescence; percent of tunicamycin response over DMSO baseline. actives 0.34% (n = 330,000). activation, % at 10 µM;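 active = at 10 µM dose, activation of 40% or more, normalized to positive control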
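measured by = luciferase luminescence | assay system = CHO-CHOP cells, stable luciferase reporter of PERK-eIF2a-CHOP signalling | amount = 500 reporter cells seeded per well | timing = 6 h compound exposure at 37 °C after overnight seeding | controls = positive tunicamycin 10 µg/mL, negative DMSO alone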
UPR XBP1 act = adaptive UPR (XBP1) activation; activation, % at 20 µM; CHO-XBP1 luciferase reporter, IRE1-XBP1 UPR activation, luminescence; percent of tunicamycin response, DMSO as zero; AID 463104; actives 0.33% (n = 330,000);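 active = versus positive control, 20 µM dose yields 30% or more activation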
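incubation = overnight seeding at 37 °C, 6 h compound treatment at 37 °C | assay system = CHO-XBP1 cells stably carrying IRE1-XBP1-driven luciferase reporter | input = 1000 cells per well | detection = luciferase luminescence | dosing = single point, 20 µM final compound, 1% DMSO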
Jurkat NFkB inh = lowers PMA/ionomycin-induced NF-kB signal in Jurkat cells. PMA/ionomycin-induced NF-kB luciferase reporter, luminescence. inhibition, % at 4 µM. actives 0.53% (n = 330,000); in the data active = inhibition above about 50%
CHOP inh = CHOP inhibition in unfolded protein response; CHO-K1 CHOP-promoter luciferase, tunicamycin-induced, 15-18 h; inhibition, % at 10 µM; actives 3.8% (n = 220,000);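 active = compounds that reduced the stress-induced luciferase reporter signal by more than about 70% of percent inhibition, limit read from the data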
697 NFkB inh = inhibitors of the PMA/ionomycin-induced NF-kB reporter in 697 B cells; AID 435022; actives 0.33% (n = 330,000); 697 B-cell NF-kB luciferase reporter, 16 h; inhibition, % at 4 µM; in the data active = inhibition above about 35%
A number is an active result; . = inactive; / = not tested or not shown.

SMILES	CHOP UPR activ	UPR XBP1 act	Jurkat NFkB inh	CHOP inh	697 NFkB inh
COc1ccc(Cn2c(-c3ccc(C)cc3)nc3c(c(=O)c4ccccc4n3C)c2=O)cc1	.	.	.	.	.
O=C(Nc1ccccc1N1CCCCC1)c1cccs1	.	.	.	86.0	.
COc1cc([N+](=O)[O-])cc(/C=N/NC(=O)C(C)Nc2cccc3ccccc23)c1O (centres undefined)	.	.	.	.	.
CC(=O)Nc1ccc2oc(-c3cc(F)c(F)cc3Cl)nc2c1	.	.	.	82	.
CCC(=O)N1CCN(c2ccccc2NC(=O)COc2cc(C)ccc2C(C)C)CC1	.	.	.	77	.
CCC(CC)NC(=O)COC(=O)c1ccc(OCC(=O)Nc2ccccc2OC)c(OC)c1	.	.	.	82	.
COc1ccc(NC(=O)CSc2nc3ccccc3c3nc4ccccc4n23)cc1	/	/	/	.	/
CCOc1ccc(NC(=O)CSc2nnc(C34CC5CC(CC(C5)C3)C4)n2C)cc1	.	.	.	.	.
O=C(NNC(=S)NCC1CCCO1)c1cc(Br)ccc1Cl (centres undefined)	.	.	.	/	.
CCc1ccc2c(c1)C1(C(=O)N2)N2CCCC2C(C(=O)c2ccc3ccccc3c2)C12C(=O)Nc1ccccc12 (centres undefined)	.	.	.	106	.
CCOC(=O)C1CCN(C(=O)CSCc2nc(-c3ccc(OCC)cc3)oc2C)CC1	.	.	.	77	.
CCCC1CCC(c2nc(-c3cccnc3)no2)CC1 (centres undefined)	.	.	.	89.3	.
O=C(OCC(=O)C12CC3CC(CC(C3)C1)C2)c1ccc(O)cc1O	.	.	.	/	.
CCC(NC(=O)COc1cc2c(c3oc(=O)c(C)c(C)c13)CCC(C)(C)O2)C(=O)O (centres undefined)	.	.	.	/	.
Cc1nc(CCNC(=O)c2cc(COc3ccc(F)cc3Cl)on2)sc1C	.	.	.	.	.
O=C(Nc1cccc(C(F)(F)F)c1)c1ccccc1NC(=O)C1CCCCC1	.	.	.	94	.
CCCCn1c(NC(=O)CC)c(C#N)c2nc3ccccc3nc21	.	.	.	94	.
Cc1ccccc1Nc1nnc(SCC(=O)NCC2CCCO2)s1 (centres undefined)	.	.	.	/	.
COc1ccc(-c2nc(-c3ccccc3)nc(N3CCN(C)CC3)c2C#N)cc1	.	.	.	.	.
CCC1CCC(C(=O)NC(C(=O)Nc2ccc3c(c2)OCCO3)C(C)C)CC1 (centres undefined)	.	.	.	83	.
O=C1c2ccccc2C(=O)N1CCc1csc(-c2cccc(Cl)c2)n1	.	.	.	.	.
COc1cccc(C(=O)c2sc(NC(C)C)nc2N)c1	.	.	.	91	.
Cc1cccc(/C=C(\c2nc3ccccc3[nH]2)S(=O)(=O)c2ccccc2)c1	/	/	/	.	/
O=C(Nc1ccc(F)c(F)c1)c1cnc(-c2ccccc2)nc1-c1ccccc1	.	.	.	94	.
COc1ccc(CCNc2oc(COc3ccccc3F)nc2C#N)cc1	.	.	.	87	.
SMILES	CHOP UPR activ	UPR XBP1 act	Jurkat NFkB inh	CHOP inh	697 NFkB inh
CCC1CCCCN1C(=O)COC(=O)CSc1ccc(C(N)=O)cc1[N+](=O)[O-] (centres undefined)	.	.	.	/	.
Cc1ccc2nc(-c3ccc(NS(=O)(=O)c4ccc(F)cc4)cc3)sc2c1	.	.	.	104.0	.
COc1cc(OC)c2c(-c3ccccc3)cc(=O)oc2c1C(CCN1CCCC1)c1ccc2c(c1)OCO2 (centres undefined)	.	.	.	.	.
COc1cc(C)ccc1OCCOc1ccccc1Cl	.	.	.	76	.
c1coc(C2Nc3cccc4cccc(c34)N2)c1	.	.	.	.	.
CC(=O)Nc1ccc(OCC(O)Cn2c3ccccc3c3ccccc32)c(C)c1 (centres undefined)	.	.	.	.	.
O=[N+]([O-])c1ccc(NC(=S)N2CCN(c3ccc(F)cc3)CC2)cc1	.	.	.	84.5	.
Cn1c(CNC(=O)CNC(=O)c2ccccc2)cc(=O)n(C)c1=O	.	.	.	/	.
CCOC(=O)c1c(C(F)(F)C(F)(F)C(F)(F)C(F)(F)F)n[nH]c1C	.	.	.	82	.
CCOc1ccc(-c2nc(CSCC(=O)N3CCN(C(=O)c4ccco4)CC3)c(C)o2)cc1	.	.	.	.	.
COc1ccc(O)c(/C=N/NC(=O)c2ccc(CSc3nc(C)cc(C)n3)cc2)c1	.	.	.	71.1	.
